In ChEMBL document CHEMBL1136796 (J Med Chem, 2003):
pEC50, pIC50: −log10 of the molar value. Counter-ions that a name gives are not always drawn. Each block holds one molecule with its values, some of them ahead of it.

What was measured:
K562 = assay: In vitro inhibitory concentration against human chronic myelogenous leukemia K562 cell growth; format: functional, cell-based
Tubulin [1] = target: T1, Tubulin (Sus scrofa, UniProt P02554+P02550); assay: In vitro inhibition of maximum porcine tubulin assembly rate after 20 min at 37 degrees C; format: functional
KB = assay: Cytotoxic activity against cellular metabolic activity of Cervix KB/HeLa tumor cell line using XTT proliferation assay after incubation with the compound for 48 h; format: functional, cell-based; conditions: Homo sapiens
SF-268 [2] = assay: Cytotoxic activity against cellular metabolic activity of Glioma SF-268 tumor cell line using XTT proliferation assay after incubation with the compound for 48 h; format: functional, cell-based; conditions: Homo sapiens, SF-268, 48 h
RKO [3] = assay: Cytotoxic activity against human colon adenocarcinoma RKO cells with ectopic inducible expression of cyclin-dependent kinase inhibitor p27kip1; format: functional, cell-based
RKO [4] = assay: Cytotoxic activity against human colon adenocarcinoma RKO cells without ectopic inducible expression of cyclin-dependent kinase inhibitor p27kip1; format: functional, cell-based
SK-OV-3 = assay: Cytotoxic activity against cellular metabolic activity of Ovary SKOV3 tumor cell line using XTT proliferation assay after incubation with the compound for 48 h; format: functional, cell-based; conditions: Homo sapiens, SK-OV-3, 48 h
NCI-H460 [5] = assay: Cytotoxic activity against cellular metabolic activity of Lung NCI-H460 tumor cell line using XTT proliferation assay after incubation with the compound for 48 h; format: functional, cell-based; conditions: Homo sapiens, NCI-H460, 48 h
Procedure, shortened: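 NCI-H460 human lung tumor cells seeded at 1 × 10^3 cells/well in microtiter plates and exposed to a range of compound concentrations for 48 h. Proliferation read as cellular metabolic activity by XTT. At least two replicates (n = 2); IC50 obtained from dose–response curves by nonlinear regression.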

LT12 tumor cell line [6] = assay: Antiproliferative activity against LT12 phenotype LT12 MDR tumor cell line; format: functional, cell-based; conditions: Rattus norvegicus
L1210 [7] = assay: Antiproliferative activity against L1210 phenotype L1210 VCR tumor cell line; format: functional, cell-based; conditions: Mus musculus
L1210 [8] = assay: Antiproliferative activity against L1210 tumor cell line; format: functional, cell-based; conditions: Mus musculus
P388/ADR = assay: Antiproliferative activity against P388 phenotype P388 ADR tumor cell line; format: functional, cell-based; conditions: Mus musculus
LT12 tumor cell line [9] = assay: Antiproliferative activity against LT12 tumor cell line; format: functional, cell-based; conditions: Rattus norvegicus
P388 (Mus musculus) = assay: Antiproliferative activity against P388 tumor cell line
HeLa (Homo sapiens) = assay: Effective concentration required to arrest propidium iodide stained KB/HeLa cells in G2/M phase
NCI-H460 [10] = assay: Tested for induction of cellular death in Human lung H-460 tumor cell line in Propidium Iodide Monolayer Assay; format: functional, cell-based
Procedure, shortened: (§1)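 Propidium iodide monolayer assay: cells seeded at 1 × 10^5 or 5 × 10^4 cells/mL, 24 h recovery, drug in triplicate for 3–6 days by doubling time; PI 25 μg/mL added, fluorescence (ex 530/em 620 nm) read before and after freezing at −18 °C for 24 h; viable cells from the difference; % T/C versus concentration.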

MAXF401 cell line = assay: Tested for induction of cellular death in Human breast 401NL tumor cell line in Propidium Iodide Monolayer Assay; format: functional, cell-based; procedure, shortened: as §1
MCF7 = assay: Tested for induction of cellular death in Human breast MCF-7 tumor cell line in Propidium Iodide Monolayer Assay; format: functional, cell-based; procedure, shortened: as §1
LXFL 529 = assay: Tested for induction of cellular death in Human lung LXF 529L tumor cell line in Propidium Iodide Monolayer Assay; format: functional, cell-based; procedure, shortened: as §1
[11] = test system: Lung LXF 629L tumor cell line; assay: Tested for induction of cellular death in Human lung LXF 629L tumor cell line in Propidium Iodide Monolayer Assay; format: functional, cell-based; procedure, shortened: as §1
SF-268 [12] = assay: Tested for induction of cellular death in Human ZNS SF-268 tumor cell line in Propidium Iodide Monolayer Assay; format: functional, cell-based; procedure, shortened: as §1
RXF 944 = assay: Tested for induction of cellular death in Human renal RXF 944L tumor cell line in Propidium Iodide Monolayer Assay; format: functional, cell-based; procedure, shortened: as §1
Sus scrofa = species on record: Sus scrofa; assay: In vitro inhibitory concentration against tubulin assembly; format: functional
Tubulin [13] = target: T1, Tubulin; assay: In vitro inhibitory concentration required to displace [3H]colchicine from its binding site on tubulin; format: protein assay

Structure (SMILES): COC(=O)c1cc(C=C2c3ccccc3C(=O)c3ccccc32)ccc1O
pIC50 (K562): 5.85
IC50 (Tubulin [1]): > 10 µM

Structure (SMILES): COc1cc(CC2c3ccccc3C(=O)c3ccccc32)cc(OC)c1OC
pIC50 (K562): < 4.10
IC50 (Tubulin [1]): > 10 µM

Structure (SMILES): O=C1c2ccccc2C(=Cc2cc(Br)c(O)c(Br)c2)c2ccccc21
pIC50 (K562): 6.80
IC50 (Tubulin [1]): 0.48 µM

Structure (SMILES): COc1cc2c(c(OC)c1OC)-c1ccc(OC)c(=O)cc1[C@@H](NC(C)=O)CC2 [COLCHICINE]
pIC50 (KB): 7.52
pIC50 (SF-268 [2]): 7.30
pIC50 (RKO [3]): < 5.00
pIC50 (RKO [4]): 7.70
pIC50 (K562): 7.70
pIC50 (SK-OV-3): 7.30
pIC50 (NCI-H460 [5]): 7.15

Structure (SMILES): CC(=O)O[C@H]1C(=O)[C@@]2(C)[C@H]([C@H](OC(=O)c3ccccc3)[C@]3(O)C[C@H](OC(=O)[C@H](O)[C@@H](NC(=O)c4ccccc4)c4ccccc4)C(C)=C1C3(C)C)[C@]1(OC(C)=O)CO[C@@H]1C[C@@H]2O [PACLITAXEL]
pIC50 (KB): 8.00
pIC50 (SF-268 [2]): 8.00
pIC50 (RKO [3]): < 5.52
pIC50 (RKO [4]): 8.00
pIC50 (LT12 tumor cell line [6]): 6.40
pIC50 (L1210 [7]): < 5.30
pIC50 (L1210 [8]): 7.22
pIC50 (SK-OV-3): 8.00
pIC50 (P388/ADR): < 5.30
pIC50 (NCI-H460 [5]): 8.00
pIC50 (LT12 tumor cell line [9]): 8.22
pIC50 (P388 (Mus musculus)): 7.40
pEC50 (HeLa (Homo sapiens)): 7.27

Structure (SMILES): COc1cc(C=C2c3ccccc3C(=O)c3ccccc32)cc(OC)c1O
pIC50 (NCI-H460 [10]): 5.51
pIC50 (MAXF401 cell line): 6.62
pIC50 (MCF7): 5.38
pIC50 (LXFL 529): 5.13
pIC50 [11]: 6.14
pIC50 (SF-268 [12]): 6.21
pIC50 (RXF 944): 6.82
pIC50 (K562): 6.77
IC50 (Tubulin [1]): 0.63 µM
pIC50 (Sus scrofa): > 6.00

Structure (SMILES): O=C1c2ccccc2C(=Cc2ccc(C(F)(F)F)cc2)c2ccccc21
pIC50 (K562): < 4.70

Further molecules by rising pIC50 (K562), results first:

pIC50 (K562): 4.41
Structure (SMILES): CC(C)(C)c1cc(C=C2c3ccccc3C(=O)c3ccccc32)cc(C(C)(C)C)c1O

pIC50 (K562): 4.60
IC50 (Tubulin [1]): 2.6 µM
Structure (SMILES): COc1ccc(CC2c3ccccc3C(=O)c3ccccc32)cc1

pIC50 (K562): 4.66
IC50 (Tubulin [1]): > 10 µM
Structure (SMILES): O=C1c2ccccc2C(=Cc2ccc(OCc3ccccc3)cc2)c2ccccc21

pIC50 (K562): 5.15
IC50 (Tubulin [1]): 2.3 µM
Structure (SMILES): COc1ccc(CC2c3ccccc3C(=O)c3ccccc32)cc1O

pIC50 (K562): 5.22
IC50 (Tubulin [1]): > 10 µM
Structure (SMILES): O=C1c2ccccc2C(=Cc2cc(Cl)cc(Cl)c2)c2ccccc21

pIC50 (K562): 5.52
Structure (SMILES): O=C1c2ccccc2C(=Cc2ccc([N+](=O)[O-])cc2)c2ccccc21

pIC50 (K562): 6.15
Structure (SMILES): CCOC(=O)c1ccc(C=C2c3ccccc3C(=O)c3ccccc32)cc1

pIC50 (K562): 6.22
IC50 (Tubulin [1]): 1.7 µM
Structure (SMILES): COc1ccc(C=C2c3ccccc3C(=O)c3ccccc32)cc1OC

pIC50 (LT12 tumor cell line [6]): 7.05
pIC50 (K562): 6.60
pIC50 (L1210 [7]): 7.15
pIC50 (L1210 [8]): 7.30
pIC50 (P388/ADR): 6.96
IC50 (Tubulin [1]): 0.43 µM
pIC50 (Sus scrofa): 6.37
IC50 (Tubulin [13]): 0.22 µM
pIC50 (LT12 tumor cell line [9]): 6.92
pIC50 (P388 (Mus musculus)): 7.10
pEC50 (HeLa (Homo sapiens)): 6.63
Structure (SMILES): COc1ccc(C=C2c3ccccc3C(=O)c3ccccc32)c(OC)c1O
pIC50 (KB): 7.30
pIC50 (SF-268 [2]): 7.22
pIC50 (NCI-H460 [10]): 6.82
pIC50 (MAXF401 cell line): > 8.00
pIC50 (MCF7): 5.73
pIC50 (LXFL 529): 7.15
pIC50 [11]: 7.30
pIC50 (SF-268 [12]): 7.40
pIC50 (RKO [3]): < 5.05
pIC50 (RKO [4]): 7.30
pIC50 (RXF 944): > 8.00
pIC50 (SK-OV-3): 7.22
pIC50 (NCI-H460 [5]): 7.22

pIC50 (K562): 7.22
IC50 (Tubulin [1]): 0.76 µM
pIC50 (Sus scrofa): > 6.00
Structure (SMILES): COc1ccc(C=C2c3ccccc3C(=O)c3ccccc32)cc1
pIC50 (NCI-H460 [10]): 6.30
pIC50 (MAXF401 cell line): 6.52
pIC50 (MCF7): 6.25
pIC50 (LXFL 529): 6.59
pIC50 [11]: 6.89
pIC50 (SF-268 [12]): 6.05
pIC50 (RXF 944): 6.15

pIC50 (K562): 9.00
Structure (SMILES): CC[C@]1(O)C[C@@H]2CN(CCc3c([nH]c4ccccc34)[C@@](C(=O)OC)(c3cc4c(cc3OC)N(C)[C@H]3[C@@](O)(C(=O)OC)[C@H](OC(C)=O)[C@]5(CC)C=CCN6CC[C@]43[C@@H]65)C2)C1 [VINBLASTINE SULFATE]
